Published values collected from several papers.
Compare with care: the assays were run in different laboratories.
Cell line: A549
Observed: cell growth or viability

| Compound | technique | tested at | time | endpoint | result |
| --- | --- | --- | --- | --- | --- |
| O=C(c1ccc(F)cc1)c1c[nH]c2ncc(-c3ccnc(N4CCNCC4)c3)cc12 | MTT | 10 µM | 48 h | viability | 101% |
| O=C(N/N=C1\C(=O)N(Cc2ccc(Cl)cc2)c2ccccc21)c1cc2ccccc2[nH]1 |  | 30 µM |  | inhibition | 96.9% |
| Cc1c(Cc2cccc(N(C)S(=O)(=O)CCCNCCCC(=O)N3CCN(c4ccc(Nc5c(C(N)=O)cnc6ccc(-c7cnc8ccccc8c7)cc56)cc4C(F)(F)F)CC3)c2)c(=O)oc2cc(OC(=O)N(C)C)ccc12 | CCK-8 |  |  | GI50 | 4.66 µM |
| O=C(N/N=C1\C(=O)N(Cc2ccccc2)c2ccc(Cl)cc21)c1cc2ccccc2[nH]1 |  | 30 µM |  | inhibition | 99.7% |
| CS(=O)(=O)N1CCN(c2ccc(-c3cnc4[nH]cc(C(=O)c5ccc(F)cc5)c4c3)cn2)CC1 | MTT | 10 µM | 48 h | viability | 97.3% |
| N.N.[Cl][Pt][Cl] | MTT |  |  | GI50 | 14.3 µM |
| O=C(N/N=C1\C(=O)N(Cc2ccccc2)c2ccccc21)c1cc2ccccc2[nH]1 |  | 30 µM |  | inhibition | 98.4% |
| O=C(c1ccc(F)cc1)c1c[nH]c2ncc(-c3ccc(N4CCNCC4)nc3)cc12 | MTT | 10 µM | 48 h | viability | 94.7% |
| CC(=O)O[C@H]1C[C@H](O[C@H]2[C@@H](O)C[C@H](O[C@H]3[C@@H](O)C[C@H](O[C@H]4CC[C@@]5(C)[C@H](CC[C@@H]6[C@@H]5C[C@@H](O)[C@]5(C)[C@@H](C7=CC(=O)OC7)CC[C@]65O)C4)O[C@@H]3C)O[C@@H]2C)O[C@H](C)[C@H]1O | MTT | 5 µM | 24 h | inhibition | 73.9% |
| COc1ccc(C(=O)c2c[nH]c3ncc(-c4ccc(N5CCN(C(=O)OC(C)(C)C)CC5)nc4)cc23)cc1 | MTT | 10 µM | 48 h | viability | 88.1% |
| N.N.[Cl][Pt][Cl] | SRB |  | 72 h | EC50 | 4.5 µM |
| CCOC(=O)CCn1cc(C(=O)c2ccc(F)cc2)c2cc(-c3ccc(N4CCN(C(=O)OC(C)(C)C)CC4)nc3)cnc21 | MTT | 10 µM | 48 h | viability | 90.2% |
| CN1C[C@H](C(=O)N[C@]2(C)O[C@@]3(O)[C@@H]4CCCN4C(=O)[C@H](Cc4ccccc4)N3C2=O)C=C2c3cccc4[nH]cc(c34)C[C@H]21 | MTT |  | 72 h | EC50 | 13 µM |
| CC[C@@]1(OC(=O)[C@@H]2CCCN2)C(=O)OCc2c1cc1n(c2=O)Cc2cc3cc4c(cc3nc2-1)OCO4 | MTT |  |  | IC50 | 0.031 µM |
| O=C(N/N=C1\C(=O)N(Cc2ccccc2)c2ccc(Br)cc21)c1cc2ccccc2[nH]1 |  | 30 µM |  | inhibition | 96.1% |
| C[C@]12CC[C@H](O)C[C@H]1CC[C@@H]1[C@@H]2C[C@@H](O)[C@]2(C)[C@@H](C3=CC(=O)OC3)CC[C@]12O | MTT | 5 µM | 24 h | inhibition | 72.3% |
| N#Cc1ccc(CN2C(=O)/C(=N\NC(=O)c3cc4ccccc4[nH]3)c3ccccc32)cc1 |  | 30 µM |  | inhibition | 94.6% |
| COc1cc([C@@H]2c3cc4c(cc3[C@H](O)[C@H]3COC(=O)[C@H]23)OCO4)cc(OC)c1OC | MTT |  | 72 h | EC50 | 0.024 µM |
